Test results from ChEMBL document CHEMBL3792290, “Part 1: Notch-sparing γ-secretase inhibitors: The identification of novel naphthyl and benzofuranyl amide analogs” (Bioorg Med Chem Lett, 2016).
Converted amounts (≈) assume the structure as drawn.

What was measured:
[1] = target: T1, Gamma-secretase (Homo sapiens) (UniProt Q96BI3+Q9NZ42+Q8WW43+P49768+Q92542+P49810); assay: Inhibition of purified human gamma-secretase expressed in CHO cells assessed as suppression of amyloid beta 40 production at 100 uM using C100-Flag as substrate incubated for 4 hrs by ELISA relative to DMSO control
[2] = Inhibition of human gamma-secretase expressed in CHO cells assessed as effect on Notch1 processing at 100 uM using N100-Flag as substrate incubated for 4 hrs by Western blot analysis relative to DMSO control; type: cell-based
Outline: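 Purified human γ-secretase from CHO cells stably overexpressing all four components; E. coli-expressed purified C100-Flag (APP) or N100-Flag (Notch) substrate; compounds at 100 μM final in 0.2% CHAPSO/HEPES pH 7.0 with 0.08% phosphatidylcholine, 0.02% phosphatidylethanolamine, DMSO <1% final; 37°C, 4 h; stopped with 0.5% SDS; Aβ40 by ELISA or Notch1 processing by Western blot, versus DMSO control.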

Gamma-secretase [3] = assay: Inhibition of gamma-secretase (unknown origin) assessed as suppression of amyloid beta 42 production by cell-based assay; design: species or system Homo sapiens
Gamma-secretase [4] = assay: Inhibition of gamma-secretase (unknown origin) assessed as suppression of amyloid beta 40 production by cell-based assay; design: species or system Homo sapiens
[5] = Inhibition of gamma-secretase (unknown origin) assessed as suppression of Notch1 processing by cell-based assay; details: Homo sapiens
[6] = target: T1, Gamma-secretase (Homo sapiens); assay: Inhibition of gamma-secretase (unknown origin) assessed as suppression of amyloid beta 42 production at 100 uM by cell-based assay
[7] = Metabolic stability in human liver microsomes assessed as parent compound remaining after 60 mins; type: ADME; details: read-out: Stability
[8] = Lipophilicity, logD of the compound; type: physicochemical; details: octanol/water
[9] = Permeability of compound from apical to basolateral side; type: ADME; details: not told; read-out: permeability
[10] = Metabolic stability in rat liver microsomes assessed as parent compound remaining after 60 mins; type: ADME; details: read-out: Stability
[11] = Solubility of compound in PBS buffer at pH 7.4; type: physicochemical
[12] = Protein binding in human plasma; type: ADME, cell-free; details: read-out: PPB (converted)
Gamma-secretase [13] = assay: Inhibition of human gamma-secretase expressed in CHO cells assessed as suppression of amyloid beta 40 production using C100-Flag as substrate incubated for 4 hrs by ELISA relative to DMSO control; type: cell-based
Outline: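 Enzyme from CHO cells stably overexpressing all four γ-secretase components, purified; C100-Flag substrate expressed in E. coli; reaction in 0.2% CHAPSO/HEPES pH 7.0 containing 0.08% phosphatidylcholine and 0.02% phosphatidylethanolamine, final DMSO <1%; incubated 37°C for 4 h, quenched with SDS (0.5% final); Aβ40 quantified by specific ELISA as percent of DMSO control.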

Gamma-secretase [14] = assay: Inhibition of human gamma-secretase expressed in CHO cells assessed as suppression of amyloid beta 42 production using C100-Flag as substrate incubated for 4 hrs by ELISA; type: cell-based

SMILES | inhibition [1] [%] | inhibition (INH) [2] | other results
Cc1c(C(=O)N(Cc2ccc(Cl)c(Cl)c2)C(C)C)oc2ccccc12 | 0 | – | –
CC(C)N(Cc1ccc(Cl)c(Cl)c1)C(=O)c1cc2ccccc2o1 | 51 | Not Active | –
COc1cccc2cc(C(=O)N(Cc3ccc(Cl)c(F)c3)C(C)C)oc12 | 23 | Not Active | –
CCC(CC)N(Cc1ccc(C(=O)O)cc1)S(=O)(=O)c1ccc(Cl)cc1 | – | – | IC50 (Gamma-secretase [4]): 120 nM; IC50 [5]: 10000 nM; IC50 (Gamma-secretase [3]): 130 nM
CC(C)N(Cc1ccccc1)C(=O)c1cc2ccccc2o1 | 40 | Not Active | –
CCOc1cccc2cc(C(=O)N(Cc3ccc(Cl)c(Cl)c3)C(C)C)oc12 | 58 | Not Active | –
COc1cccc2cc(C(=O)N(Cc3ccc(Cl)c(Cl)c3)C(C)C)oc12 | 75 | Not Active | inhibition [6]: 81%
CC(C)N(Cc1ccccc1)C(=O)c1ccccc1 | 10 | – | –
CC(C)N(Cc1ccccc1)C(=O)c1cnc2cc(Cl)ccc2c1O | 33 | Not Active | –
CC(C)N(Cc1ccccc1)C(=O)c1cn(C)c2ccccc12 | 0 | – | –
COc1cccc2cc(C(=O)N(Cc3ccc(F)c(Cl)c3)C(C)C)oc12 | 49 | Not Active | –
COC(=O)c1ccc(CN(c2cc(F)ccc2F)S(=O)(=O)c2ccc(F)cc2)cc1 | – | – | IC50 (Gamma-secretase [13]): 580 nM
O=S(=O)(c1ccc(F)cc1)N(Cc1ccccc1OC1CCOCC1)c1cc(F)ccc1F | – | – | IC50 (Gamma-secretase [13]): 360 nM; IC50 (Gamma-secretase [14]): 400 nM; IC50 (Gamma-secretase [3]): 620 nM
O=C(NCc1ccccc1)c1ccc2ccccc2c1 | 0 | – | –
CC(C)N(Cc1cc(F)cc(F)c1)C(=O)c1ccc2ccccc2c1O | 27 | – | –

Continued, in another order:

inhibition [1] [%] | inhibition (INH) [2] | SMILES | other results
34 | Not Active | CC(C)N(Cc1ccc(F)c(F)c1)C(=O)c1ccc2ccccc2c1 | –
33 | Not Active | COc1ccc(CN(C(=O)c2ccc3ccccc3c2O)C(C)C)cc1 | IC50 (Gamma-secretase [3]): 95000 nM
37 | Not Active | O=C(c1ccc2ccccc2c1)N(Cc1ccccc1)C1CC1 | –
52 | Not Active | CC(C)(C)N(Cc1ccccc1)C(=O)c1ccc2ccccc2c1 | –
67 | Not Active | CC(C)N(Cc1ccccc1)C(=O)c1ccc2ccccc2c1O | IC50 (Gamma-secretase [3]): 96000 nM
38 | Active | CC(C)N(Cc1ccc(N2CCCCC2)cc1)C(=O)c1ccc2ccccc2c1 | –
31 | – | CC(C)N(Cc1ccc(C#N)cc1)C(=O)c1ccc2ccccc2c1 | –
35 | Not Active | COc1cc(CN(C(=O)c2ccc3ccccc3c2)C(C)C)cc(OC)c1 | –
15 | – | CN(Cc1ccccc1)C(=O)c1ccc2ccccc2c1 | –
58 | Not Active | CC(C)N(Cc1ccc(Cl)c(Cl)c1)C(=O)c1ccc2ccccc2c1 | IC50 (Gamma-secretase [3]): 135000 nM
58 | Not Active | CC(C)N(Cc1ccccc1)C(=O)c1ccc2ccccc2c1 | remaining at 1 h [7]: 28%; logD [8]: 4.2; Papp A→B [9]: 39.6 ×10⁻⁶ cm/s; remaining at 1 h [10]: 1%; solubility [11]: 63 µM (≈ 19.1 µg/mL); fraction unbound [12]: 0.043; inhibition [6]: 81%
47 | Active | COc1ccc(CN(C(=O)c2ccc3ccccc3c2)C(C)C)cc1 | –
14 | – | CC(C)N(Cc1ccccc1)C(=O)c1ccc2occc2c1 | –
27 | – | CC(C)N(Cc1ccccc1)C(=O)c1ccc(-c2ccccc2)cc1 | –
21 | – | CC(C)N(Cc1cc(F)cc(F)c1)C(=O)c1ccc2ccccc2c1 | –
85 | Active | CC(C)N(Cc1ccccc1)C(=O)c1ccc(C(C)(C)C)cc1 | –
49 | Not Active | CC(C)N(Cc1ccc(F)c(F)c1)C(=O)c1ccc2ccccc2c1O | –
19 | Not Active | COc1cccc(CN(C(=O)c2ccc3ccccc3c2)C(C)C)c1 | –
41 | Not Active | CC(C)N(Cc1ccc(Cl)c(Cl)c1)C(=O)c1ccc2ccccc2c1O | IC50 (Gamma-secretase [3]): 85000 nM
50 | Active | CC(C)N(Cc1ccccc1)C(=O)c1cnc2ccccc2c1 | –
50 | Active | CC(C)N(Cc1ccccc1)C(=O)c1cccc(Oc2ccccc2)c1 | –
31 | – | CC(C)N(Cc1cccc(C#N)c1)C(=O)c1ccc2ccccc2c1 | –
